HePTP inh: inhibitors of human HePTP phosphatase, primary screen, biochemical, absorbance, leukemia target; AID 521, 2006; inhibition, % at 20 µM; recombinant HePTP phosphatase activity, OD absorbance; hit rate 0.64% among 110,000; in the data active = inhibition above about 50%
PostGolgi ctrl: growth inhibition of yeast control strain, primary screen, counter-screen for post-Golgi transport modulator project; AID 738, 2007; efflux-deficient yeast background strain, growth absorbance A615, 16 h; hit rate 5% among 98,000; inhibition, % at 10 µM
tolC growth inh: growth inhibitors of E. coli tolC mutant, primary screen, strain BW25113 ΔtolC::kan, 384-well; OD615; growth inhibition, % at 10 µM (by protocol); hit rate 2.2% among 65,000;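 active = growth inhibition at or above a cutoff equal to the mean over every tested compound plus 3 SD, cut at about 60% in these data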;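 also: growth measured after 20 h incubation at 37 °C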
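Test system: E. coli BW25113 ΔtolC::kan bacteria; incubation: 37 °C, 20 h exposure; medium: LB broth supplemented with 50 µg/mL kanamycin; read-out basis: percent growth inhibition; signal: A615 absorbance measurement; compound: 10 µM final, single dose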
Ecoli WT expand: growth inhibitors of wild-type E. coli, primary screen, strain BW25113, expanded library, OD600; OD600 absorbance; growth inhibition, % at 100 µM; hit rate 0.15% among 98,000;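 active = growth inhibition above about 50% at one test dose, limit read from the data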;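 also: growth measured after 20 h incubation at 37 °C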
PostGolgi yeast: phenotypic screen on post-Golgi transport, primary screen; hit rate 0.9% among 98,000; post-Golgi transport phenotypic cell assay; inhibition, % at 10 µM;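 also: yeast cells grown in 1536-well plates; yeast grown about 18 h at 30C before absorbance read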
PLAP act: PLAP enzyme activators, biochemical, luminescence, HTS. Alkaline phosphatase, placental type (Homo sapiens), P05187. purified PLAP enzyme, luminescent substrate read-out; hits give high values. hit rate 1.2% among 96,000. activation fold at 20 µM. AID 696, 2007; in the data active = activation fold above about 2
Target sequence (P05187 whole entry, looked up): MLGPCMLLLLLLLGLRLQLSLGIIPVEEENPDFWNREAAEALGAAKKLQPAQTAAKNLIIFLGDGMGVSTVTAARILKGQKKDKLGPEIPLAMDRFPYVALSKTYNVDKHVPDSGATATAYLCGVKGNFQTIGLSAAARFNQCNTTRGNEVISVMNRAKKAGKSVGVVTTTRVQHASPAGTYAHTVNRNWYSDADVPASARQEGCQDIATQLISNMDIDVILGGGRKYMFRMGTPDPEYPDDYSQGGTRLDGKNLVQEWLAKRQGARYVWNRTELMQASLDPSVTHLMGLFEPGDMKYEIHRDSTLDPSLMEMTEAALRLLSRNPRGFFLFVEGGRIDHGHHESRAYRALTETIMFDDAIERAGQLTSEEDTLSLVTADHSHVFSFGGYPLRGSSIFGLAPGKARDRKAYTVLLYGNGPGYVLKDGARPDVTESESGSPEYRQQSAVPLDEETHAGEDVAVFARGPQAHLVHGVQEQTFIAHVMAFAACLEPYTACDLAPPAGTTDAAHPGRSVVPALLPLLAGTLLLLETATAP
Numbers stand for hits; n = inactive; x = not tested or not shown; ! = a repeat was not active. The list is not random: actives were taken first. Their share in the collection is about 5.5%. Rule as the data show it, unless noted: active = inhibition above about 30%; inactive = the rest.

SMILES	HePTP inh	PostGolgi ctrl	tolC growth inh	Ecoli WT expand	PostGolgi yeast	PLAP act
O=C(COc1cccc2ccccc12)NNC(=O)[C@@H]1CCCC[C@@H]1C(=O)O	x	n	x	n	n	2
O=C(CCCN1C(=O)/C(=C/c2ccc(F)cc2)SC1=S)Nc1ccc(C(=O)O)cc1	102.4	x	x	x	x	x
O=C(CCCN1C(=O)/C(=C/c2ccc(F)cc2)SC1=S)Nc1cccc(C(=O)O)c1	n	x	x	x	x	x
N/C(Cc1ccc(Cl)cc1)=N\OC(=O)c1cccc2ccccc12	x	104.3	x	n	82.5	n
C=C(Br)Cn1c(CCC)nc2ccccc21	101.6!	n	n	n	n	n
Cc1ccc(C)n1-c1ccc(O)c(C(=O)O)c1	104.0	x	x	x	x	x
CC(OC(=O)c1ccccc1NCc1ccco1)C(=O)Nc1ncc(Cl)cc1Cl (stereo unspecified)	n	n	61.2	n	n	n
CC1=CC(C)(C)N(Cc2ccc([N+](=O)[O-])cc2)c2ccc(C)cc21	n	x	x	x	x	x
OC(CSc1ccccc1Cl)CN1CCN(c2ccc(F)cc2)CC1 (stereo unspecified)	x	31	x	n	n	n
Cc1ccccc1C(=O)N1CCN(c2nc3ccc([N+](=O)[O-])cc3s2)CC1	n	x	x	x	x	x
O=C(Nc1ccc([N+](=O)[O-])cc1O)C1CC1(c1ccccc1)c1ccccc1 (stereo unspecified)	n	x	x	x	x	x
CC(C)OC(=O)c1nnn(-c2nonc2N)c1CN1CCc2ccccc2C1	n	47	n	n	n	n
Cc1ccc(C(=O)O)cc1NC(=O)CCCC(=O)O	n	x	x	x	x	x
COc1ccc2c(-c3ccccc3)cc(N3CCOCC3)nc2c1	n	n	100	n	n	n
CCC(Oc1ccccc1)C(=O)Nc1nnc(C(F)(F)F)s1 (stereo unspecified)	n	48	87	n	n	n
CCCCc1ccc(CC2S/C(=C(\C#N)C(=O)N3CCOCC3)N(c3ccccc3)C2=O)cc1 (stereo unspecified)	x	37	x	n	n	n
CC(=O)Oc1cc(C(=O)Nc2ccccc2C(=O)O)cc(C(=O)Nc2ccccc2C(=O)O)c1	n	x	x	x	x	x
O=C(Nc1cccc(Cl)c1Cl)C(c1ccccc1)c1ccccc1	n	x	x	x	x	x
COc1ccc(C(=O)Nc2cc(OC)cc(OC)c2)cc1	n	n	n	n	n	n
CCc1ccc(N(C(=O)c2csnn2)C(C(=O)NC(C)(C)C)c2ccncc2)cc1 (stereo unspecified)	x	n	x	n	35	n
Cc1cccc2cc(CN(CC3CCCO3)S(=O)(=O)c3ccccc3)c3nnnn3c12 (stereo unspecified)	n	x	n	x	x	n
Brc1ccc(C(Cc2ccccc2)Nc2ccccn2)cc1 (stereo unspecified)	n	x	x	x	x	x
CCCCOc1ccccc1C1C(C(=O)OC)=CN(CC)C=C1C(=O)OC	n	n	n	n	n	n
CC1(C)CC(NC(=O)c2cccc(Br)c2)CC(C)(C)N1	n	x	x	x	x	x
CCOc1ccc(N2C(=O)/C(=C/c3ccccc3OC)SC2=S)cc1	n	x	x	x	x	x
SMILES	HePTP inh	PostGolgi ctrl	tolC growth inh	Ecoli WT expand	PostGolgi yeast	PLAP act
CC(=O)c1cccc(-c2ccc(/C=C3\C(=O)N(c4cccc(C(=O)O)c4)N=C3C)o2)c1	n	x	x	x	x	x
O=C(O)CCc1nc(-c2ccccc2)no1	n	n	n	n	n	n
CC(=O)NC1=NC(=O)/C(=C\c2ccc(Br)o2)S1	101.5	x	x	x	x	x
O=C(CCl)N(c1ccc(Cl)cc1)c1c[nH]c2ccccc12	x	44	x	n	n	n
COC(=O)Cn1c(=N)n(Cc2ccccc2Cl)c2ccccc21	n	x	x	x	x	x
Cc1ccc(NC(=O)C2CCN(S(=O)(=O)c3cccc4cccnc34)CC2)nc1	n	32	n	n	n	n
c1ccc(-c2ccc(-c3cnc4n3CCCCC4)cc2)cc1	x	n	x	n	81	n
Cc1cccc(C(=O)Nc2ccc3oc(-c4ccc(N(C)C)cc4)nc3c2)c1	n	x	x	x	x	x

Assay outcomes: PubChem, several laboratories
